Consider 3 compounds from ChEMBL document CHEMBL4732238, “Synthesis, biological evaluation, and structure-activity relationships of new tubulin polymerization inhibitors based on 5-amino-1,2,4-triazole scaffold” (Bioorg Med Chem Lett, 2021).

The test system of assay [1] is MCF7. The assay is described as follows: Antiproliferative activity against human MCF7 cells assessed as cell growth inhibition at 100 uM by MTT assay relative to control. The conditions noted are these: read-out: GI. It is filed as functional. The method in brief:
(§1)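 Five human lines (MCF-7, HeLa, A549, PC-3, Panc-1) exposed to a single 100 μM concentration. Viability read by MTT. Results expressed as […] versus untreated control cells.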
For orientation: Tetrazolium dyes change colour on reduction, which living cells bring about.

In assay [2] the test system is HeLa. The assay can be described thus: Antiproliferative activity against human HeLa cells assessed as cell growth inhibition at 100 uM by MTT assay relative to control. The conditions noted are these: read-out: GI. It is filed as functional. Put shortly: as §1
In a further assay the test system is A549. The assay is described as follows: Antiproliferative activity against human A549 cells assessed as cell growth inhibition at 100 uM by MTT assay relative to control. The assay is classed as functional. The settings on record: read-out: GI. Put shortly: as §1
A further assay relates to PC-3. The assay is described as follows: Antiproliferative activity against human PC-3 cells assessed as cell growth inhibition at 100 uM by MTT assay relative to control. The assay is classed as functional. The settings on record: read-out: GI. Put shortly: as §1
Assay [3] concerns PANC-1. The assay is described as follows: Antiproliferative activity against human PANC-1 cells assessed as cell growth inhibition at 100 uM by MTT assay relative to control. The settings on record: read-out: GI. It is filed as functional. Put shortly:
as §1

The test system of assay [4] is MCF7. The assay is described as follows: Antiproliferative activity against human MCF7 cells assessed as cell growth inhibition by MTT assay. It is filed as functional, cell-based. Put shortly:
(§2)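 MTT antiproliferation readout. […] Mean ± SD from three independent experiments.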

In assay [5] the test system is HeLa. The assay can be described thus: Antiproliferative activity against human HeLa cells assessed as cell growth inhibition by MTT assay. It is filed as functional, cell-based. Put shortly:
as §2

Assay [6] relates to PANC-1. The assay can be described thus: Antiproliferative activity against human PANC-1 cells assessed as cell growth inhibition by MTT assay. It is filed as functional, cell-based. The method in brief:
as §2

A further assay deals with K562. The assay can be described thus: Antiproliferative activity against human K562 cells assessed as cell growth inhibition by MTT assay. The assay is classed as functional, cell-based.
For another assay, the target named is Tubulin (Homo sapiens) (UniProt P68371+Q9H4B7+P0DPH7+P68366+Q13509+Q71U36+P04350+Q3ZCM7+P07437+P68363+Q9BQE3+Q6PEY2+Q13885+Q9BVA1+Q9BUF5). The assay is described as follows: Inhibition of tubulin (unknown origin) polymerization at 10 uM measured every 1 min over 20 mins by fluorescence assay relative to control. It is filed as protein-complex assay. The method in brief: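 Tubulin in reaction buffer incubated at 37 °C with test agent at final 10 μM; control 1% DMSO. Polymerization followed at 340 nm, read every minute over 20 min. Run three times.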

For a further assay, the target named is Tubulin. The assay can be described thus: Inhibition of tubulin (unknown origin) polymerization measured every 1 min over 20 mins by fluorescence assay. The assay is classed as protein-complex assay, Homo sapiens. Put shortly:
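Tubulin polymerization at 37 °C in reaction buffer, followed at 340 nm each minute over 20 min; 1% DMSO control. IC50 given as mean of three independent experiments done in quadruplicate.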

Assay [7] concerns HeLa. The assay is described as follows: Cell cycle arrest in human HeLa cells assessed as accumulation at G1/G0 phase at 10 uM measured after 48 hrs by propidium iodide staining based flow cytometry (reference value: 54.82 %). The assay is classed as functional. In general terms: In flow cytometry, cells or beads pass a laser one at a time.
Assay [8] deals with HeLa. The assay can be described thus: Cell cycle arrest in human HeLa cells assessed as accumulation at S phase at 10 uM measured after 48 hrs by propidium iodide staining based flow cytometry (reference value: 30.73 %). It is filed as functional.
Assay [9] relates to HeLa. The assay can be described thus: Cell cycle arrest in human HeLa cells assessed as accumulation at G2/M phase at 10 uM measured after 48 hrs by propidium iodide staining based flow cytometry (reference value: 14.45 %). It is filed as functional.
The subject of assay [10] is HeLa. The assay can be described thus: Cell cycle arrest in human HeLa cells assessed as accumulation at G1/G0 phase at 20 uM measured after 48 hrs by propidium iodide staining based flow cytometry (reference value: 54.82 %). It is filed as functional.
Assay [11] deals with HeLa. The assay is described as follows: Cell cycle arrest in human HeLa cells assessed as accumulation at S phase at 20 uM measured after 48 hrs by propidium iodide staining based flow cytometry (reference value: 30.73 %). It is filed as functional.
In assay [12] the test system is HeLa. The assay can be described thus: Cell cycle arrest in human HeLa cells assessed as accumulation at G2/M phase at 20 uM measured after 48 hrs by propidium iodide staining based flow cytometry (reference value: 14.45 %). The assay is classed as functional.
For assay [13], the system named is HeLa. The assay is described as follows: Cell cycle arrest in human HeLa cells assessed as accumulation at G1/G0 phase at 40 uM measured after 48 hrs by propidium iodide staining based flow cytometry (reference value: 54.82 %). It is filed as functional.
Assay [14] concerns HeLa. The assay is described as follows: Cell cycle arrest in human HeLa cells assessed as accumulation at S phase at 40 uM measured after 48 hrs by propidium iodide staining based flow cytometry (reference value: 30.73 %). The assay is classed as functional.
In assay [15] the test system is HeLa. The assay is described as follows: Cell cycle arrest in human HeLa cells assessed as accumulation at G2/M phase at 40 uM measured after 48 hrs by propidium iodide staining based flow cytometry (reference value: 14.45 %). The assay is classed as functional.

pIC50: −log10 of the molar value.

A word on the pIC50: it is −log10 of the IC50, conventionally taken in molar units. As a reminder, the inhibition is how much of the control response was suppressed. With `COc1ccc(C(=O)Cn2nc(-c3cc(OC)c(OC)c(OC)c3)nc2N)cc1`, the inhibition of growth at 100 µM with MCF7 [1] stood at 73%; with HeLa [2], 76%; in the assay on A549, 21%; with PC-3, 31%; in the assay with PANC-1 [3] it was 57%. Further, the negative-log IC50 (pIC50) with MCF7 [4] was 4.39; in the assay with HeLa [5] it was 4.28; in the assay on PANC-1 [6], 4.22; with K562 it was 4.18; on Tubulin, 5.03. Further, the inhibition against Tubulin (Homo sapiens) came to 52%.
As for `COc1cc(-c2nc(N)n(CC(=O)Nc3ccc(C(C)(C)C)cc3)n2)cc(OC)c1OC`, the Activity in the assay with HeLa [7] amounted to 54.33%; with HeLa [8], 30.96%; in the assay with HeLa [9], 14.7%; with HeLa [10] it was 56.06%; in the assay with HeLa [11], 28.35%; with HeLa [12], 15.59%. The Activity in the assay on HeLa [13] was found to be 52.66%; in the assay on HeLa [14], 18.6%; in the assay on HeLa [15], 28.74%. For the same compound, the inhibition of growth at 100 µM was determined as 93% in the assay on MCF7 [1]; 95% in the assay on HeLa [2]; 93% in the assay on A549; 70% with PC-3; 93% in the assay with PANC-1 [3]. The pIC50 is 4.45 in the assay with MCF7 [4], 4.72 in the assay with HeLa [5], 4.45 with PANC-1 [6] and 5.03 in the assay with K562. The compound also gave an inhibition against Tubulin (Homo sapiens) of 48%.
As to `COc1cc(-c2nc(N)n(Cc3ccc(C)cc3)n2)cc(OC)c1OC`, the inhibition of growth at 100 µM in the assay on MCF7 [1] was 55%; in the assay on HeLa [2], 76%; in the assay on A549 it was 34%; in the assay on PC-3, 39%; with PANC-1 [3] it was 53%. Moreover, the pIC50 with MCF7 [4] is 4.13; with HeLa [5], 4.33; in the assay with PANC-1 [6] it was 4.21; in the assay with K562 it was 4.77. Also, the inhibition against Tubulin (Homo sapiens) came to 25%.
